For data set [1], the target named is T1, Prostaglandin G/H synthase 2 (Homo sapiens) (UniProt P35354).
T1 sequence (whole entry): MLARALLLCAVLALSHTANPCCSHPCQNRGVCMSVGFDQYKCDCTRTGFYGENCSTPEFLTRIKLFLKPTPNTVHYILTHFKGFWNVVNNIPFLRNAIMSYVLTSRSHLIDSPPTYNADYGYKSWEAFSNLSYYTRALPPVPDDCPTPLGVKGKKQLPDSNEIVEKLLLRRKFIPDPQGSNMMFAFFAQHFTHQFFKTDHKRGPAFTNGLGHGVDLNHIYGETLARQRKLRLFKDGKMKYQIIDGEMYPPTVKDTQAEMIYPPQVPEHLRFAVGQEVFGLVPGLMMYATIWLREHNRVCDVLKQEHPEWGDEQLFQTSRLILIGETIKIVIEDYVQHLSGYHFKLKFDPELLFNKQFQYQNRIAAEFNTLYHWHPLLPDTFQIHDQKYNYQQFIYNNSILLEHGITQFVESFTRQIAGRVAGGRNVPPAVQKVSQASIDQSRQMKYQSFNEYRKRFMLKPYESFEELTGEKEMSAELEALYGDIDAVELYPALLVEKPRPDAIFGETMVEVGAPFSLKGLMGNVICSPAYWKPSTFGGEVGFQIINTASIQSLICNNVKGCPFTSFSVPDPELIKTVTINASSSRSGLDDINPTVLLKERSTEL
Nature of the data set: Inhibition of human recombinant COX-2 at 50 uM. The gist of the method:
(§1)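 Isolated ovine COX-1 and human recombinant COX-2 tested by ELISA-based inhibitor screening kit with compound at 10 and 50 µM. Positive control indomethacin at 0.1 µM (COX-1) or 6 µM (COX-2). Mean of duplicates; Student t-test.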

The target of data set [2] is T1, Prostaglandin G/H synthase 2 (Homo sapiens). Nature of the data set: Inhibition of human recombinant COX-2 at 10 uM. The gist of the method:
as §1

A further data set relates to Rattus norvegicus. Nature of the data set: Antiinflammatory activity in albino rat assessed as inhibition of carrageenan-induced paw edema at 100 umol/kg, po administered 1 hr before carrageenan challenge measured after 3 hrs by plethysmometric analysis relative to control. It counts as functional. The gist of the method: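 Albino rats of both sexes (150–200 g) were dosed orally as a suspension in 1% Tween 80 in saline, with vehicle controls. After 1 h, 0.1 mL 1% carrageenan or saline was injected subplantar. Paw volume was read by glass plethysmometer at 3 h. Edema = carrageenan-paw minus saline-paw volume; % inhibition vs vehicle; Student t-test.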

Data set [3] is described as follows: Cytotoxicity against mouse […] cells after 48 hrs by MTT assay. It counts as cell-based. Summed up:
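J774 macrophages in DMEM (4 mM L-glutamine, 10% heat-inactivated FBS) were seeded at 1 × 10^5 cells/well and grown for 48 h at 37 °C, 5% CO2. They were then exposed to compounds at 25–400 µM for 48 h. MTT (0.1 mg/mL final) was added for 3 h, formazan was dissolved in DMSO/glycine buffer pH 10.5, and absorbance was read at 560 nm to give an IC50.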

Data set [4] deals with T2, Prostaglandin G/H synthase 1 (Ovis aries) (UniProt P05979).
T2 sequence (whole entry): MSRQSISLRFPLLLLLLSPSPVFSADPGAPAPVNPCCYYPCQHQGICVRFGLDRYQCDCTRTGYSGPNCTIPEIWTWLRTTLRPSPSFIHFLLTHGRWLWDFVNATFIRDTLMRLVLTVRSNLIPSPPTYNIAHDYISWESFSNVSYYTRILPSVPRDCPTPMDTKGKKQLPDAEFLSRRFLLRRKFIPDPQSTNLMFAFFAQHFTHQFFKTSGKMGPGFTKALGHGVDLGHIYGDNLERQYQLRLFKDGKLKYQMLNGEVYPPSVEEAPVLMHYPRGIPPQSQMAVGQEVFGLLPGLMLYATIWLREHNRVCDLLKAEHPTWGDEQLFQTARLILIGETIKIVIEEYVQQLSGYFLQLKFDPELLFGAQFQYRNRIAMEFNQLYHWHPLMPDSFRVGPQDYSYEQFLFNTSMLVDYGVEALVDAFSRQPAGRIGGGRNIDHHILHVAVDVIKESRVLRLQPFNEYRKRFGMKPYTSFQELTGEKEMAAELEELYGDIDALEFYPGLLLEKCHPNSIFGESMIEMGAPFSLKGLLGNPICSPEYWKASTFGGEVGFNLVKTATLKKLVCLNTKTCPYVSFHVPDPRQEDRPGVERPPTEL
Nature of the data set: Inhibition of ovine COX-1 at 10 uM. The gist of the method: as §1

The nature of data set [5]: Cytotoxicity against human HT-29 cells expressing NF-kappaB-hrGFP assessed as highest non-cytotoxic dose for 100% cell survival after 24 hrs by MTT assay. It counts as cell-based. Particulars: read-out: Activity. The gist of the method:
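HT-29 cells stably carrying pNF-κB-hrGFP, seeded at 0.5 × 10^6/mL in DMEM with 10% FBS, grown 24 h at 37 °C, 5% CO2. Compounds added in DMSO (<0.5% v/v final) at 12.5–400 µM for 24 h. Viability by MTT reduction (2 h), formazan dissolved in DMSO/glycine buffer, read at 560 nm.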

Data set [6] has as its target T2, Prostaglandin G/H synthase 1 (Ovis aries). Nature of the data set: Inhibition of ovine COX-1 at 50 uM. Summed up:
as §1

A further data set deals with Glycine max. Nature of the data set: Inhibition of soybean lipoxygenase using arachidonic acid as substrate at 50 uM. The gist of the method:
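Soybean 15-lipoxygenase kit assay, arachidonic acid substrate, H2O2 as lipoxygenating agent in 0.1 M Tris-HCl pH 7.4. Single-point screen at 50 µM. IC50 found by varying concentration over 10–100 µM. Quercetin at 4 µM as positive control; duplicate means; Student t-test.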

Data set [7] relates to HT-29. Description: Pro-inflammatory activity in NFkappaB-GFP transfected human HT-29 cells at 25 to 400 uM after 24 hrs by propidium iodide staining-based flow cytometric analysis. It counts as ADME, cell-based. Particulars: ht-29, 24 h. Summed up:
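Reporter HT-29-NF-κB-hrGFP cells given compound alone, without TNF-α, for 18–24 h at 37 °C after the same 2 h pre-incubation. GFP-positive live (propidium iodide-excluding) cells counted by flow cytometry; IL-8 in supernatant measured by bead-based flow cytometry.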

Another data set concerns Mus musculus. Description: Analgesic activity in albino mouse assessed as inhibition of acetic acid-induced abdominal constriction at 100 umol/kg, po administered 1 hr before acetic acid challenge measured after 30 mins relative to control. It counts as functional. As to conditions: Abdomen. The gist of the method:
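Albino mice of both sexes (18–23 g) were dosed orally as a suspension in 5% arabic gum in saline, with vehicle controls. After 1 h they received 0.6% acetic acid ip (0.1 mL/10 g). Constrictions were counted for 20 min starting 10 min after injection. Data are % inhibition vs vehicle, mean ± SEM, Student t-test.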

Data set [8] deals with HT-29. Nature of the data set: Inhibition of NF-kappaB activation expressed in human HT-29 cells assessed as inhibition of TNFalpha-stimulated IL8 release at 100 uM after 24 hrs by flow cytometric analysis relative to control. In kind it is cell-based. Summed up: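 Reporter HT-29-NF-κB-hrGFP cells pretreated 2 h with compound (DMSO <0.5%) at the highest concentration with 100% survival, then stimulated with TNF-α (3 ng/mL final) for 18–24 h at 37 °C. IL-8 in clarified supernatant measured by flow cytometric bead assay (500 events). Expressed as % of TNF-α/DMSO control ± SD; thalidomide as reference.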

SMILES strings stand for the structures.

Here are results for three molecules from ChEMBL document CHEMBL1955718, “Discovery of new orally effective analgesic and anti-inflammatory hybrid furoxanyl N-acylhydrazone derivatives” (Bioorg Med Chem, 2012).

In the case of `Cc1[nH]cnc1C(=O)N/N=C/c1ccc2no[n+]([O-])c2c1`, the inhibition in [1] was 6.4%; in data set [2] it was 19.6%; in data set [4], 25.9%; in data set [6], 22.3%; in the data set with Glycine max it was 0%. Also, the inhibition in vivo at 100 µmol/kg is 31% with Rattus norvegicus and 46% with Mus musculus. Moreover, inhibition in data set [3] was half-maximal at 38 µM (IC50). In addition, the MNTC at 24 h in data set [5] was 50 µM. The Activity entry with HT-29 [7] is “Non-toxic”.

For `Cc1c(C(=O)N/N=C/c2ccc(N(C)C)cc2)no[n+]1[O-]`, the inhibition in [1] came to 22%; in [2], 17.8%; in the data set on HT-29 [8], 98%; in data set [4], 22.5%; in data set [6] it was 25.3%; in the data set with Glycine max, 0%. In the data set with Rattus norvegicus, the inhibition in vivo at 100 µmol/kg is 19%. Further, in [3], it took 129 µM to reach half-maximal inhibition (IC50). For the same molecule, the MNTC at 24 h in [5] turned out to be 100 µM. Moreover, the Activity entry in the data set on HT-29 [7] is reported as “Non-toxic”.

For `O=C(N/N=C/c1c(-c2ccccc2)no[n+]1[O-])c1ccc2c(c1)OCO2`, the inhibition turned out to be 11.9% in data set [1]; 13.1% in data set [2]; 4% in the data set with HT-29 [8]; 27% in data set [4]; 28.5% in data set [6]; 0% in the data set on Glycine max. Besides, the values for the inhibition in vivo at 100 µmol/kg in the data set with Rattus norvegicus and in the data set on Mus musculus were 0% and 42%, respectively. The molecule further displayed an IC50 in data set [3] of 191 µM. Further, in data set [5], the MNTC at 24 h came out at 100 µM. The Activity entry in the data set with HT-29 [7] was “Non-toxic”.
